Activity calls are given as the source filed them. The rule behind the calls is not given here.
Key:
[1] = organism: Mus musculus; assay: Binding affinity to amyloid beta plaques in transgenic C57BL6 mouse cortex expressing APP Swedish mutant/PSEN1 at 370 KBq/100 ul after 1 hr by autoradiographic analysis; conditions: tested as the 18F-labelled form
Procedure, shortened: (§1)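 Paraffin brain sections from 12-month-old Tg mice (C57BL6, APPswe/PSEN1) and age-matched controls, deparaffinized through xylene and graded ethanol, then PBS (0.2 M, pH 7.4) 30 min. Incubated with 18F tracer (370 KBq per 100 μL) 1 h at room temperature, washed in 40% EtOH, rinsed in water, then phosphor plate exposure 2 h. The same sections were afterwards stained with 0.125% thioflavin S in 10% EtOH for 3 min and washed in 40% EtOH.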

[2] = organism: Mus musculus; assay: Binding affinity to amyloid beta plaques in transgenic C57BL6 mouse hippocampus expressing APP Swedish mutant/PSEN1 at 370 KBq/100 ul after 1 hr by autoradiographic analysis; type: tissue-based; conditions: tested as the 18F-labelled form; procedure, shortened: as §1
[3] = organism: Mus musculus; assay: Binding affinity to amyloid beta plaques in transgenic C57BL6 mouse hippocampus expressing APP Swedish mutant/PSEN1 at 370 KBq/100 ul after 1 hr by thioflavinS-staining method; type: tissue-based; conditions: tested as the 18F-labelled form; procedure, shortened: as §1
[4] = organism: Mus musculus; assay: Binding affinity to amyloid beta plaques in transgenic C57BL6 mouse cortex expressing APP Swedish mutant/PSEN1 at 370 KBq/100 ul after 1 hr by thioflavinS-staining method; conditions: tested as the 18F-labelled form; procedure, shortened: as §1
[5] = Displacement of [125I]-IMPY from amyloid beta (1 to 42) fibrils after 2 hrs by gamma-counting analysis
Procedure, shortened: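 Competition binding with aggregated Aβ1-42 fibrils and [125I]IMPY (60000−100000 cpm/100 μL) in 0.05% BSA (1 mL total); inhibitors 10⁻⁴−10^−8.5 M in ethanol. Incubated 37 °C for 2 h, then GF/B vacuum filtration with PBS (0.02 M, pH 7.4) washes and γ counting. Three repeats; IC50 converted to Ki by Cheng−Prusoff.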

Row | Activity [1] | Activity [2] | Activity [3] | Activity [4] | Ki [5] [nM] | SMILES
1 | Active | Active | Active | Active | 9.9 | CN(C)c1ccc(-c2nc3cc(OCCOCCOCCF)ccc3o2)cn1
2 | – | – | – | – | 29.7 | CNc1ccc(-c2nc3ccc(OCCOCCF)cc3s2)cn1
3 | – | – | – | – | 102 | CNc1ccc(-c2nc3cc(OCCOCCF)ccc3o2)cn1
